Activity calls are given as the source filed them. No cut-off for these calls is given here.
Columns and labels:
[1] = target: T1, NEDD8-activating enzyme E1 regulatory subunit (Homo sapiens) (UniProt Q13564); assay: Inhibition of APPBP1-mediated NEDD8 activation at […] after 1.5 hrs by Western blot analysis
T1 sequence (whole entry): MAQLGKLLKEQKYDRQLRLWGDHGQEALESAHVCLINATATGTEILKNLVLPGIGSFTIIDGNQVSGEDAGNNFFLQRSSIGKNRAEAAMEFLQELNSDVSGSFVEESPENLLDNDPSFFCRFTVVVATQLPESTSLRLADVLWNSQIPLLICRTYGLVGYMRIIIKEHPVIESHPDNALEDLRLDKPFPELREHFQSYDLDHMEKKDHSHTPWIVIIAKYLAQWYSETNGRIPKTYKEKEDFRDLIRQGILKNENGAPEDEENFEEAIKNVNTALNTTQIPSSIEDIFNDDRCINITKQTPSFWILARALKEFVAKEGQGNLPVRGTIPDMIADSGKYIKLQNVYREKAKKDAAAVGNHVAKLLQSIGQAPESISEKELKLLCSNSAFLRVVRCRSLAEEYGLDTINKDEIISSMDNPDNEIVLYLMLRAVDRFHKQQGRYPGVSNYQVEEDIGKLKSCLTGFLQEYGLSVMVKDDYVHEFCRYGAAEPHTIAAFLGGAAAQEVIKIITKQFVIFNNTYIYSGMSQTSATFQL

[2] = target: Insulin-like growth factor 1 receptor (Homo sapiens) (UniProt P08069); assay: Inhibition of IGF1R assessed as remaining activity at 0.1 uM by radiolabeled kinase assay relative to control
Chain of Insulin-like growth factor 1 receptor (Homo sapiens) (P08069 31-736 limits assumed): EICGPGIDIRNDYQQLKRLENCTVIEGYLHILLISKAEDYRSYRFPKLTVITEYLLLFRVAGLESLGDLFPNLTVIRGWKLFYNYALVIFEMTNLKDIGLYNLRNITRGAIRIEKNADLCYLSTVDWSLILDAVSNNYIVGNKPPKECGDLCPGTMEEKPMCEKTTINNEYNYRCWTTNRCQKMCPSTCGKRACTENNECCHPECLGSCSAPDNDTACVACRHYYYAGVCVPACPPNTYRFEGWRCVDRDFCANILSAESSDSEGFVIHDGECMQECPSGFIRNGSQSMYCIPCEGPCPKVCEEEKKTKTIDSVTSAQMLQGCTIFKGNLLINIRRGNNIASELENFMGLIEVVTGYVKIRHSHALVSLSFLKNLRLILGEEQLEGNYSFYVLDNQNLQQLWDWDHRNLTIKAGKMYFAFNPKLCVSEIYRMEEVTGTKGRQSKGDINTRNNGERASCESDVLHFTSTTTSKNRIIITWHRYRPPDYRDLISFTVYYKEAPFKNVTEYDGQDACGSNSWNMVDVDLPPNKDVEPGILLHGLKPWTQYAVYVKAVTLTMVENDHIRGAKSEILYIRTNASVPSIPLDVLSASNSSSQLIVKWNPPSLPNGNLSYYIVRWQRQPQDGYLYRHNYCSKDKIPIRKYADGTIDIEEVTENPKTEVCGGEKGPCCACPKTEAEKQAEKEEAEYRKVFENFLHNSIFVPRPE
Chain of Insulin-like growth factor 1 receptor (Homo sapiens) (P08069 741-1367 limits assumed): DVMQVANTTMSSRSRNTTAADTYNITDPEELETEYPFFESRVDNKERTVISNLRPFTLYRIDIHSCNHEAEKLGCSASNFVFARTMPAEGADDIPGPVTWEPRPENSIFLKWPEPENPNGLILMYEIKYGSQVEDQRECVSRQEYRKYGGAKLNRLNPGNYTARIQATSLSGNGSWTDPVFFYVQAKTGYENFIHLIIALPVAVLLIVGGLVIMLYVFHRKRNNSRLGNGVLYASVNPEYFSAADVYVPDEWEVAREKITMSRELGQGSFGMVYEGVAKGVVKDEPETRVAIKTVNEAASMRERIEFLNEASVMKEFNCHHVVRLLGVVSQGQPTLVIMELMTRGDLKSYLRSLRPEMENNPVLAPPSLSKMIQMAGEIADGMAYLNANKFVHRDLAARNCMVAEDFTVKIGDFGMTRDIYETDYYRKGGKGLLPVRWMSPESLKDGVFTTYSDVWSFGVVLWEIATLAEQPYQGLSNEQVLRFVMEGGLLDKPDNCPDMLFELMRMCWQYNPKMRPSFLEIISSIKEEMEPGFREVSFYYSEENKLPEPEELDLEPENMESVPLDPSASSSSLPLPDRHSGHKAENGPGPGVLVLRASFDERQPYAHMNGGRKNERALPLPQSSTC

Homo sapiens [3] = organism: Homo sapiens; assay: Inhibition of human recombinant UAE assessed as inhibition of UbcH6-Ub complex formation at 0.001 to 10 uM after 1.5 hrs by Western blot analysis
Summary of the method: (§1)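 Cell-free gel assay. Purified human recombinant E1 incubated with its matching Ub/Ubl and E2 in 50 mM HEPES pH 7.4, 5 mM MgCl2, 1–20 μM ATP. Inhibitor at 0, 0.001, 0.01, 0.1, 1 or 10 μM, 1.5 h at room temperature. Products resolved by SDS-PAGE, immunoblotted and detected by ECL; densitometry used for semiquantitation.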

[4] = target: Death-associated protein kinase 1 (Homo sapiens) (UniProt P53355); assay: Inhibition of DAPK1 assessed as remaining activity at 0.1 uM by radiolabeled kinase assay relative to control
Chain of Death-associated protein kinase 1 (Homo sapiens) (P53355 whole entry, looked up): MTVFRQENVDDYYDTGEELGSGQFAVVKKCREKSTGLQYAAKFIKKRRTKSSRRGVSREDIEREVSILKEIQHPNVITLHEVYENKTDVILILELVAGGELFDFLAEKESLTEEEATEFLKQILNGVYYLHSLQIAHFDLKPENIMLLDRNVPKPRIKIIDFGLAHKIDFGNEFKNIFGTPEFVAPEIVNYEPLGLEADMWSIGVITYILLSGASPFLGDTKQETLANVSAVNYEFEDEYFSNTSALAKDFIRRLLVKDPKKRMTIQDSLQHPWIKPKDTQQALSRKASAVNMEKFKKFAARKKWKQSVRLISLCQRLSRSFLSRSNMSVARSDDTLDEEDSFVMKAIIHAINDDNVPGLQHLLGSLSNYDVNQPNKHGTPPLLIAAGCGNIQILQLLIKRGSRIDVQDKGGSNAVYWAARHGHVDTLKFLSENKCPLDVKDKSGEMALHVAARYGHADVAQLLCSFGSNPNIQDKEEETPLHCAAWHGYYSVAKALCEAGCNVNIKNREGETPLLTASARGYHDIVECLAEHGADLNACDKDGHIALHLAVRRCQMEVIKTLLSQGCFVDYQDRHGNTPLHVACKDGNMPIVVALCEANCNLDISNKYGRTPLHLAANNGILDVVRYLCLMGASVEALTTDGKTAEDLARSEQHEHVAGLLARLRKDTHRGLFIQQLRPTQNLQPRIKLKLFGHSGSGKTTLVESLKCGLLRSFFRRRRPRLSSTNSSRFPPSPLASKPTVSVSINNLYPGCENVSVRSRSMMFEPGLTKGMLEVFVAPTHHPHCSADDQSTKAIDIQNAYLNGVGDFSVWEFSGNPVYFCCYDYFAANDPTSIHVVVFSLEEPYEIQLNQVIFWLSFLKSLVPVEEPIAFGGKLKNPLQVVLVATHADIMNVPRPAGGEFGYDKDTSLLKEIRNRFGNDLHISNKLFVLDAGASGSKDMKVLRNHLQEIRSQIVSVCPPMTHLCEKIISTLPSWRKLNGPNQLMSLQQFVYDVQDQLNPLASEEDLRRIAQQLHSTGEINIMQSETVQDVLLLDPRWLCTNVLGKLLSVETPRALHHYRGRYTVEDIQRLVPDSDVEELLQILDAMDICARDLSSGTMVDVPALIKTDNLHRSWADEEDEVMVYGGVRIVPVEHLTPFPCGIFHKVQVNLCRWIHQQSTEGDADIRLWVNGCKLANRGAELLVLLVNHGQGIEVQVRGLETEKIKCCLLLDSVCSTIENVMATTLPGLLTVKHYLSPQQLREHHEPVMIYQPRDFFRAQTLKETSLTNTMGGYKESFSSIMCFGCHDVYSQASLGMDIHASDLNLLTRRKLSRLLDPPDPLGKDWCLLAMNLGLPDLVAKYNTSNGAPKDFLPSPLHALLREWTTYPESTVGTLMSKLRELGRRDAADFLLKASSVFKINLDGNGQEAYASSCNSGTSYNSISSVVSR

Homo sapiens [5] = organism: Homo sapiens; assay: Inhibition of human recombinant NAE assessed as inhibition of NEDD8-UbcH12 complex formation at 0.001 to 10 uM after 1.5 hrs by Western blot analysis; summary of the method: as §1

inhibition [1]: Active
Activity [2]: 100%
inhibition (Homo sapiens [3]): Active
inhibition (Homo sapiens [5]): Active
SMILES: CCCCCCNc1ncnc2c1ncn2[C@@H]1O[C@H](COS(N)(=O)=O)[C@@H](O)[C@H]1O
Activity [4]: 88.5%
